In data set [1] the target is T1, Prostaglandin G/H synthase 1 (Ovis aries, UniProt P05979).
T1 sequence (P05979 whole entry): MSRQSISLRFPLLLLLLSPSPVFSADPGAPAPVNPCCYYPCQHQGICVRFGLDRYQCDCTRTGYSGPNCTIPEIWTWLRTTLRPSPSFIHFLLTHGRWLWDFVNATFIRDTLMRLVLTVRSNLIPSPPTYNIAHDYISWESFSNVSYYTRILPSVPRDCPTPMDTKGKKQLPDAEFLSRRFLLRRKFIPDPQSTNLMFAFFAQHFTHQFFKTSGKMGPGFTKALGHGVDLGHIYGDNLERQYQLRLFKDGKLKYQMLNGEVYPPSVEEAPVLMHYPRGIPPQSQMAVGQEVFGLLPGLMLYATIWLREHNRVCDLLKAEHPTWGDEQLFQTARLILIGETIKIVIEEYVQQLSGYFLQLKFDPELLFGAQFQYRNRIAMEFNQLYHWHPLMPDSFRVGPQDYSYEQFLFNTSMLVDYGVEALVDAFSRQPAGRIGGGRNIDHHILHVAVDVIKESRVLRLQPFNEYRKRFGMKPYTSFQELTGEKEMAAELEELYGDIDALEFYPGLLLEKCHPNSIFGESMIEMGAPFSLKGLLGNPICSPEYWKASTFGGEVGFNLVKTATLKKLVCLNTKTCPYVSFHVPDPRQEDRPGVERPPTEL
Put plainly: Inhibition of ovine COX-1 assessed as reduction in PGF2-alpha formation using arachidonic acid as substrate by enzyme immunoassay.

The subject of data set [2] is Rattus norvegicus. Put plainly: Ulcerogenicity in Wistar albino rat assessed as damage in gastric mucosa at 50 mg/kg, po qd for 3 days measured 1 hr post last dose. In kind it is toxicity, organism-based. Particulars: in vivo. In outline:
(§1)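 Rats were fasted 18 h, then dosed orally once daily for 3 consecutive days. Compounds were given in DMSO; controls received 10% aqueous DMSO (v/v). Ulcer index is the sum of % ulcer incidence/10, mean number of ulcers per stomach and mean ulcer severity. Values are mean ± SEM.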

In data set [3] the test system is Rattus norvegicus. Put plainly: Anti-inflammatory activity in Wistar albino rat assessed as inhibition of carrageenan-induced paw edema at 50 mg/kg, po measured after 4 hrs relative to control. In kind it is functional. In outline: (§2)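 Adult male Wistar albino rats (100–150 g) were housed under a 12 h light cycle at 27 ± 2 °C with food and water. Paw edema was induced with carrageenan after oral dosing. […] Values are mean ± SEM, n = 5.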

Data set [4] in a line: Inhibition of soybean 15-LOX using arachidonic acid as substrate by enzyme immunoassay. Details: species or system Glycine max. The gist of the method: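 Soybean 15-LOX inhibition was measured with an EIA kit following the manufacturer's instructions, in 0.1 M Tris-HCl buffer, pH 7.4. Compounds were dissolved in minimal DMSO and diluted to final concentrations of 0.001–10 μM, including 1, 5 and 10 μM. IC50 (μM) is the mean of two determinations.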

The subject of data set [5] is Rattus norvegicus. Put plainly: Anti-inflammatory activity in Wistar albino rat assessed as inhibition of carrageenan-induced paw edema at 50 mg/kg, po measured after 2 hrs relative to control. In kind it is functional. The gist of the method: as §2
For data set [6], the system named is Rattus norvegicus. Put plainly: Ulcerogenicity in Wistar albino rat assessed as damage in gastric mucosa at 30.9 umol/kg, po qd for 3 days measured 1 hr post last dose. Particulars: in vivo. In kind it is toxicity, organism-based. The gist of the method: as §1
The test system of data set [7] is Rattus norvegicus. Put plainly: Anti-inflammatory activity in Wistar albino rat assessed as inhibition of carrageenan-induced paw edema 15 mg/kg, po measured after 4 hrs relative to control. Format: functional. The gist of the method:
as §2

The test system of data set [8] is Rattus norvegicus. Put plainly: Anti-inflammatory activity against Wistar albino rat model of carrageenan-induced paw edema assessed as reduction in paw thickness at 15 mg/kg, po measured after 2 hrs relative to control. In kind it is functional. In outline:
as §2

This is an account of results in ChEMBL document CHEMBL3822360, “Synthesis of new thiazolo-celecoxib analogues as dual cyclooxygenase-2/15-lipoxygenase inhibitors: Determination of regio-specific different pyrazole cyclization by 2D NMR” (Eur J Med Chem, 2016).

Each structure is given as a SMILES string. pIC50: −log10 of the molar value.

Take `C/C(=N\Nc1ccc(S(N)(=O)=O)cc1)c1sc(-c2ccccc2)nc1C`: the pIC50 was 5.01 in data set [1] and 5.07 in data set [4]. In data set [2], the UI amounted to 2.65. Also, the inhibition in vivo at 50 mg/kg in data set [3] is 37.1%; in data set [5] it was 33.9%.

`Cc1nc(-c2ccccc2)sc1-c1ccnn1-c1ccc(S(=O)(=O)/N=C/N(C)C)cc1`: the negative logarithm of the IC50 (pIC50) in data set [1] was 5.06; in data set [4], 5.11. Further, the UI in data set [2] is on record as 2.93. The results for the inhibition in vivo at 50 mg/kg in data set [3] and in data set [5] were 51.6% and 53.2%, respectively.

On to `Cc1nc(-c2ccccc2)sc1-c1cc(C(F)(F)F)nn1-c1ccc(S(N)(=O)=O)cc1`, for which the figures for the pIC50 in data set [1] and in data set [4] were 5.20 and 5.27, respectively. Also, the UI in data set [2] is on record as 2.67. For the same molecule, the inhibition in vivo at 50 mg/kg is 57.8% in data set [3] and 53.2% in data set [5].

Turning to `Cc1ccc(-c2cc(C(F)(F)F)nn2-c2ccc(S(N)(=O)=O)cc2)cc1` [CELECOXIB], the UI in data set [6] came to 2.9. In addition, in data set [7], the “inhibition (INH)” value came to 65.63%. Also, the inhibition in vivo at 15 mg/kg in data set [8] was determined as 59.7%.

In data set [4], `Cc1ccc(Cl)c(Nc2ccccc2C(=O)O)c1Cl` [MECLOFENAMATE SODIUM] gave a negative logarithm of the IC50 (pIC50) of 5.25.

Regarding `Cc1nc(-c2ccccc2)sc1-c1ccnn1-c1ccc(S(C)(=O)=O)cc1`, the pIC50 in data set [1] is 4.99; in data set [4] it was 5.13. For the same molecule, in data set [2], the UI amounted to 4.35. Also, the inhibition in vivo at 50 mg/kg turned out to be 48.4% in data set [3] and 46.8% in data set [5].

Take `COc1ccc([C@@H]2CC(c3sc(-c4ccccc4)nc3C)=NN2c2ccc(S(N)(=O)=O)cc2)cc1`: the figures for the pIC50 in data set [1] and in data set [4] were 5.17 and 5.23, respectively. The UI in data set [2] is on record as 3.79. Also, the inhibition in vivo at 50 mg/kg amounted to 42.2% in data set [3] and 37.1% in data set [5].

As to `C/C(=N\Nc1ccc(S(C)(=O)=O)cc1)c1sc(-c2ccccc2)nc1C`, the pIC50 is 5.27 in data set [1] and 5.20 in data set [4]. The UI in data set [2] amounted to 3.87. Moreover, the values for the inhibition in vivo at 50 mg/kg in data set [3] and in data set [5] were 28.1% and 27.4%, respectively.

As to `Cc1nc(-c2ccccc2)sc1-c1ccnn1-c1ccc(S(N)(=O)=O)cc1`, the figures for the pIC50 in data set [1] and in data set [4] were 5.01 and 5.06, respectively. Further, the UI in data set [2] was 2.48. For the same molecule, the results for the inhibition in vivo at 50 mg/kg in data set [3] and in data set [5] were 54.7% and 54.8%, respectively.

Take `COc1ccc(/C=C/C(=O)c2sc(-c3ccccc3)nc2C)cc1`: the pIC50 in data set [1] was 5.07; in data set [4], 5.13. Further, the UI in data set [2] is 4.08. Moreover, the inhibition in vivo at 50 mg/kg in data set [3] was 46.9%; in data set [5], 43.8%.

Regarding `Cc1nc(-c2ccccc2)sc1-c1cc(C(F)(F)F)nn1-c1ccc(S(C)(=O)=O)cc1`, the pIC50 was 5.32 in data set [1] and 5.40 in data set [4]. For the same molecule, in data set [2], the UI worked out at 2.78. In addition, the inhibition in vivo at 50 mg/kg was 51.6% in data set [3] and 53.2% in data set [5].

Take `COc1ccc([C@@H]2CC(c3sc(-c4ccccc4)nc3C)=NN2c2ccc(S(C)(=O)=O)cc2)cc1`: the pIC50 in data set [1] was 5.24; in data set [4], 5.33. Also, in data set [2], the UI worked out at 3.83. The figures for the inhibition in vivo at 50 mg/kg in data set [3] and in data set [5] were 28.1% and 27.5%, respectively.
